Test results taken from the RNAGym collection of RNA variant scans (doi:10.1126/science.aae0568).
Fewer inactive variants are shown than the library holds.

B1: tRNA (parent)
chain: GUUCCGUUGGCGUAAUGGUAACGCGUCUCCCUCCUAAGGAGAAGACUGCGGGUUCGAGUCCCGUACGGAACG

Variants of: B1
Experiment: yeast fitness relative to wild type (ratio to wild type); higher = fitter; tRNA-Arg(CCU), competitive growth, 37 C, YPD
Summary of the method: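 Variants of the tRNA-Arg(CCU) gene were chemically synthesised with a 3% per-site mutation rate across 69 sites and placed at the native genomic locus in Saccharomyces cerevisiae. Six parallel replicates of the pooled strains were competed in YPD at 37°C for 24 hours, and gene amplicons from the start and end populations were read by 100-nucleotide paired-end sequencing. Darwinian fitness relative to wild type was derived from changes in genotype frequencies. Genotypes required ≥ 100 starting reads, and estimates < 0.5 were set to 0.5.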

| Variant | yeast fitness |
| --- | --- |
| GUUCCGUUGGCGUAAUGGUACAGCGCCUCCCUCCUAAGGAGAAGACUGCGGGUUCGAGUCCCGUACGGAACG [A21C C22A U26C] | ≤ 0.5 |
| GUUCCCUUGGCGUAAUGGUAACGCGUCUCCCUCGUAAGGAGAAGUCUGCGGGUUCGAGUCCCGUACGCAACG [G6C C34G A45U G68C] | ≤ 0.5 |
| GUUCCGUUGGCGGAAUGGUAACGCGUCUCCCUCCUAAGCAGAAGAUUGCGGGUUCGAGUCCCGUACGGAACG [U13G G39C C46U] | 0.535 |
| GUUCCGUUGGCGUAAUGGUAACGCGUCUCCCUCCUAAGGUGCAGUCCGCGGGUUCGAGUCCCGUGCGGAACG [A40U A42C A45U U47C A65G] | ≤ 0.5 |
| GUUCCGAUGGCGUAAUGGUAACGCGUCUCCCUCCUAAGGAGAAGACUGCGGGUUCGACUCCCGUACGGAACG [U7A G58C] | 0.918 |
| GUUCCGUUGGCGUAAUGAUAACGCGUCUCCCUCCUAAGGAGAAGACUGCGGGUUCGACUCCCGUACGGAACG [G18A G58C] | 0.792 |
| GUUCCGUUGGUGUAAUGGUAACGCGUCUCCCUCCUAAGGACGAGACUGCGGGUUCGAGUCCCGUACGGAACG [C11U G41C A42G] | 0.547 |
| GUUCCGUUGGCGUAAUGGUAACGCGUCUCCCUCCUUAGGAGAAGACUGCGGGUUCGAGUCCCGUACGGGACG [A36U A69G] | 0.617 |
| GAUCCGUUGGCGUAAUGGUAACGCCUCUCCCUCCUUAGGAGAAGACUGCGGGUUCGAGUCCCGUACGGAACG [U2A G25C A36U] | ≤ 0.5 |
| GUUCCGUUGGCGUAAUGAUAACGCGUCUGCCUCCUAGGGAGAAGACUGCGGGUUCGAGUCCCGUACGGAACG [G18A C29G A37G] | 0.598 |
| GUUCCGUUGGCGUAAUGGUAACGCGUCUCCCUCCUAAGGAGGAGACUGCGUGUUCGUGUCCCGUACAGAACG [A42G G51U A57U G67A] | ≤ 0.5 |
| GUUCCGUUGGCGUAAUGGUAACGCGUCUCCCUCCUUGGGCGAAGACUGCGGGUUCGAGUCCCGUAUGGAACG [A36U A37G A40C C66U] | 0.636 |
| GUUCCGUUGGCGCAAUGGUAACGCGUCUCCCUCCUAAGGAGAUGACUGUGGGUUCGAGUCCCGUACGGAACG [U13C A43U C49U] | 0.716 |
| GUCCCGUUGGCAUAAUGGUAACGCGUCUCCCUCCUACGGAGAAGUCUCCGGGUUCGAGUCCCGUAUCGAGCG [U3C G12A A37C A45U G48C C66U G67C A70G] | ≤ 0.5 |
| GUUCGGUUGGCGUAAUGGUAACGCGUCUUCCUCCUAAGAAGAAGACUGCGGGUUCGAGUCCCGUACGGAACG [C5G C29U G39A] | 0.671 |
| GUUCGGUUGGCGUAAUGGUAACGCAUCUCCCUCCUAAGGAGAAGACUGCGGGUUCGAGUCCCGUACGCAACG [C5G G25A G68C] | 0.69 |
| GUUCCGUUGGCGCAAUGGUAACGCGUCUCCUUCCUAAGGAGAAGACUGCGGGUUCCAGUCCCGUACGGAACG [U13C C31U G56C] | ≤ 0.5 |
| GUUCCGUUGGCGUAAUGGUAACGCGUCUUCCUCCUAAGGAGAAGACUGCGGGUUCGUGUCCAGUACGGAACG [C29U A57U C62A] | ≤ 0.5 |
| GUUCCGUUGGUGUAAUGGUAACGCGUCCGCCUCCUAAGCAGAAGACUGCGGGUUCGAGUCCCGUACGGAACG [C11U U28C C29G G39C] | ≤ 0.5 |

| Variant | yeast fitness |
| --- | --- |
| GUUCCGUUGGCGUAAUGGUAACGCCUCUCCCUCCUAAGGAGAAGACUGCGGGUUCGAGCCCCGUACGGAACG [G25C U59C] | 0.932 |
| GUUCGGUUGGCGUGAUGGUAACGCGUGUCCCUCCUAAGGAGAAGACUGCGGGUUCGAGUCCCGUACGGAACG [C5G A14G C27G] | ≤ 0.5 |
| GUUCCGUUGGCGUAAUGGUAACGCGUCACCCUCCUAAGGAGAAGACUGCGGGUUCGAGUCCCGUACGGAACG [U28A] | 0.892 |
| GUUCCGUUGGCGUAAUGGAAACGCGCCUCACUCCUAAGGAGAAGACUGCGGGUUCGAGUCCCGUACGGAACG [U19A U26C C30A] | 0.639 |
| GUUUCGUUGACGUAAUGGUAACGUGUCUCCCUCCUAAGGAGAAGACUGCGGGUUCGAGUCCCGUACGGAACG [C4U G10A C24U] | 0.98 |
| GUUCCGUUGGCGUAAUGGUAACGCGUCUCCCUCCUAAGGAGAAGACUGCGGGUUCGAGUCUCAUACGGAACG [C61U G63A] | 0.874 |
| GUUCCGUUGGCGUAAUGGUAGCGCGUCUCCCUCCAAAGGAGAAGACUGCGGGUUUGAGUCCCGUGCGGAACG [A21G U35A C55U A65G] | ≤ 0.5 |
| GUUCCGUUGGCGUAAUGGUAACGCGUCUACCUCCUAAGGAGAAGACUGCGGGUUCGAAUCCCGUACGGAACG [C29A G58A] | 0.653 |
| GUUCCGUUGGCGUAAUGGUAACGCGUCUCCCUUCUAAGGACAAGACUGCGGGUUAGAGUCCCGUACGGCACG [C33U G41C C55A A69C] | ≤ 0.5 |
| GUUCCGUUGGCGUAAUGGUAAGGCGUCUCCCUCCUAAGGAGAAGACUGCGGGUUUGUGUCCCGUACGGAACG [C22G C55U A57U] | ≤ 0.5 |
| GUUCCGUUGGCGUUAUGGUUACGCGUCUCCCUCCUAAGGAGAAGACUGCGGUUUCGAGUCCCGUACGGAACG [A14U A20U G52U] | 0.591 |
| GUUUCGUUGGCGUAAUGGUAACGCGUCUACGUCCUAAGGAGCAGUCUGCGGGUUCGAGUCCCGUCCGGAACG [C4U C29A C31G A42C A45U A65C] | ≤ 0.5 |
| GAUCCGUUGGCGUAAUGGUAACGCGUCUCCCUCCUAACGAGAAGACUGCGGGUUCGAGUCCCGUACGGUACG [U2A G38C A69U] | ≤ 0.5 |
| GUUCCGUUGGCGUAAUGGUAGCGCCUCUCCCUCCUAAGGAGAAGACUGCGGGUUCGAGUCCCGUGCGGAACG [A21G G25C A65G] | 0.751 |
| GAUCCGUUGGCGUAAUGGUAACGCGUCUCCCUCCUAAGGAGAAGACUGCGGGUUCGAGUCCCGUAUAGAACG [U2A C66U G67A] | 0.601 |
| GUUCCGUUGGCGUAAUGGUAACGCGUCUCCCUCCUAAGGAGAAGAUUGCGGGUUCGAGUCCCGUCUGGAACG [C46U A65C C66U] | 0.721 |
| GUUCCGUUGGCGUAUUGGUAACGCGUCUCCCUCCUAAGGAGAAGACUGCGGGUUCGCGUCCCGUGCGGAACG [A15U A57C A65G] | ≤ 0.5 |
| GUUUCGUUGGCGUAAUGGUAACGUGUCUCCAUCCUAAGGAGAAGACUGCGGGUUCCAGUCCCGUACGGAACG [C4U C24U C31A G56C] | 0.63 |
